# Laboratory results taken from ChEMBL document CHEMBL1240405, “Activity of a new cephalosporin, CXA-101 (FR264205), against beta-lactam-resistant Pseudomonas aeruginosa mutants selected in vitro and after antipseudomonal treatment of intensive care unit patients” (2010).
# Tests used:
# Type in all cases: functional
# Pseudomonas aeruginosa [1] = assay: Antimicrobial activity against beta-lactam resistant Pseudomonas aeruginosa PA01 deficient in dacB gene by broth microdilution method
# In short: (§1)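 Broth microdilution MICs per CLSI M100-S18, over 0.12 to 256 μg/ml. Strains are PAO1 and its mutants. oprD mutants were selected overnight on Mueller-Hinton agar with 4 μg/ml imipenem, passaged antibiotic-free, then confirmed by oprD amplification and sequencing. PAO1 and ATCC 27853 were run alongside as quality controls.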
# Pseudomonas aeruginosa [2] = assay: Antimicrobial activity against beta-lactam resistant Pseudomonas aeruginosa PAO1 deficient in ampD and dacB gene selected in vitro after antipseudomonal treatment of intensive care unit patient by broth microdilution method; in short: as §1
# Pseudomonas aeruginosa [3] = assay: Antimicrobial activity against beta-lactam resistant Pseudomonas aeruginosa PAO1 deficient in ampD and ampDh3 gene selected in vitro after antipseudomonal treatment of intensive care unit patient by broth microdilution method; in short: as §1
# Pseudomonas aeruginosa [4] = assay: Antimicrobial activity against beta-lactam resistant Pseudomonas aeruginosa PAOD3 harboring oprD spontaneous mutant and deficient in dacB gene selected in vitro after antipseudomonal treatment of intensive care unit patient by broth microdilution method; in short: as §1
# Pseudomonas aeruginosa [5] = assay: Antimicrobial activity against beta-lactam resistant Pseudomonas aeruginosa PAOD2 harboring oprD spontaneous mutant and deficient in dacB gene selected in vitro after antipseudomonal treatment of intensive care unit patient by broth microdilution method; in short: as §1
# Pseudomonas aeruginosa [6] = assay: Antimicrobial activity against beta-lactam resistant Pseudomonas aeruginosa PAOD1 harboring oprD spontaneous mutant and deficient in ampD gene selected in vitro after antipseudomonal treatment of intensive care unit patient by broth microdilution method; in short: as §1
# Pseudomonas aeruginosa [7] = assay: Antimicrobial activity against beta-lactam resistant Pseudomonas aeruginosa PAO1 deficient in ampD gene selected in vitro after antipseudomonal treatment of intensive care unit patient by broth microdilution method; in short: as §1
# Pseudomonas aeruginosa [8] = assay: Antimicrobial activity against beta-lactam resistant Pseudomonas aeruginosa PAO1 by broth microdilution method; in short: as §1
# Pseudomonas aeruginosa [9] = assay: Antimicrobial activity against beta-lactam resistant Pseudomonas aeruginosa PAOD3 harboring oprD spontaneous mutant selected in vitro after antipseudomonal treatment of intensive care unit patient by broth microdilution method; in short: as §1
# Pseudomonas aeruginosa [10] = assay: Antimicrobial activity against beta-lactam resistant Pseudomonas aeruginosa PAOD2 harboring oprD spontaneous mutant selected in vitro after antipseudomonal treatment of intensive care unit patient by broth microdilution method; in short: as §1
# Pseudomonas aeruginosa [11] = assay: Antimicrobial activity against beta-lactam resistant Pseudomonas aeruginosa PAOD1 harboring oprD spontaneous mutant and deficient in dacB gene selected in vitro after antipseudomonal treatment of intensive care unit patient by broth microdilution method; in short: as §1
# Pseudomonas aeruginosa [12] = assay: Antimicrobial activity against Pseudomonas aeruginosa clinical isolate assessed as resistant isolates selected in vitro after antipseudomonal treatment of intensive care unit patient by CLSI method
# Pseudomonas aeruginosa [13] = assay: Antimicrobial activity against beta-lactam resistant Pseudomonas aeruginosa PAO1 deficient in ampD, […] gene selected in vitro after antipseudomonal treatment of intensive care unit patient by broth microdilution method; in short: as §1
# Pseudomonas aeruginosa [14] = assay: Antimicrobial activity against beta-lactam resistant Pseudomonas aeruginosa PAOD2 harboring oprD spontaneous mutant and deficient in ampD gene by selected in vitro after antipseudomonal treatment of intensive care unit patient by broth microdilution method; in short: as §1
# Pseudomonas aeruginosa [15] = assay: Antimicrobial activity against beta-lactam resistant Pseudomonas aeruginosa PAOD1 harboring oprD spontaneous mutant selected in vitro after antipseudomonal treatment of intensive care unit patient by broth microdilution method; in short: as §1
# Pseudomonas aeruginosa [16] = assay: Antimicrobial activity against beta-lactam resistant beta-lactam resistant Pseudomonas aeruginosa PAOD3 harboring oprD spontaneous mutant and deficient in ampD gene selected in vitro after antipseudomonal treatment of intensive care unit patient by broth microdilution method; in short: as §1
# Pseudomonas aeruginosa [17] = assay: Antimicrobial activity against pan-beta-lactam resistant Pseudomonas aeruginosa clinical isolate selected in vitro after antipseudomonal treatment of intensive care unit patient by broth microdilution method
# In short: (§2)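 MICs by standard CLSI broth microdilution (M100-S18) at 0.12 to 256 μg/ml. The isolates are sequential P. aeruginosa isolates that emerged during antipseudomonal therapy of patients in a Spanish ICU (2002–2003). P. aeruginosa PAO1 and ATCC 27853 were run in parallel for quality control.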
# Pseudomonas aeruginosa [18] = assay: Antimicrobial activity against cefipime resistant Pseudomonas aeruginosa by microdilution method
# Pseudomonas aeruginosa [19] = assay: Antimicrobial activity against Pseudomonas aeruginosa clinical isolate selected in vitro after antipseudomonal treatment of intensive care unit patient by broth microdilution method; in short: as §2
# Pseudomonas aeruginosa [20] = assay: Antimicrobial activity against PIP-tazobactam resistant Pseudomonas aeruginosa clinical isolate selected in vitro after antipseudomonal treatment of intensive care unit patient by broth microdilution method; in short: as §2
# Pseudomonas aeruginosa [21] = assay: Antimicrobial activity against metallo beta-lactamase producing Pseudomonas aeruginosa isolates
# Pseudomonas aeruginosa [22] = assay: Antimicrobial activity against Pseudomonas aeruginosa by after 18-20 hrs agar dilution method
# Pseudomonas aeruginosa [23] = assay: Antimicrobial activity against meropenem resistant Pseudomonas aeruginosa clinical isolate selected in vitro after antipseudomonal treatment of intensive care unit patient by broth microdilution method; in short: as §2
# Pseudomonas aeruginosa [24] = assay: Antimicrobial activity against Ceftazidime resistant Pseudomonas aeruginosa clinical isolate selected in vitro after antipseudomonal treatment of intensive care unit patient by broth microdilution method; in short: as §2
# Pseudomonas aeruginosa [25] = assay: Antimicrobial activity against ciprofloxacin resistant Pseudomonas aeruginosa clinical isolate selected in vitro after antipseudomonal treatment of intensive care unit patient by broth microdilution method; in short: as §2
# Pseudomonas aeruginosa [26] = assay: Antimicrobial activity against cefipime resistant Pseudomonas aeruginosa clinical isolate selected in vitro after antipseudomonal treatment of intensive care unit patient by broth microdilution method; in short: as §2
# Pseudomonas aeruginosa [27] = assay: Antimicrobial activity against cefipime resistant Pseudomonas aeruginosa overexpressing MexXY-OprM gene by microdilution method
# Pseudomonas aeruginosa [28] = assay: Antimicrobial activity against multidrug resistant Pseudomonas aeruginosa clinical isolate selected in vitro after antipseudomonal treatment of intensive care unit patient by broth microdilution method; in short: as §2
# Pseudomonas aeruginosa [29] = assay: Antimicrobial activity against extended spectrum beta-lactamase producing Pseudomonas aeruginosa isolates by broth microdilution method
# Pseudomonas aeruginosa [30] = assay: Antimicrobial activity against Imipenem resistant Pseudomonas aeruginosa clinical isolate selected in vitro after antipseudomonal treatment of intensive care unit patient by broth microdilution method; in short: as §2
# Pseudomonas aeruginosa [31] = assay: Antimicrobial activity against Pseudomonas aeruginosa AmpC overexpressing clinical isolate selected in vitro after antipseudomonal treatment of intensive care unit patient by broth microdilution method; in short: as §2
structure (smiles),measurement,setting,value
C[C@@H](O)[C@H]1C(=O)N2C(C(=O)O)=C(S[C@@H]3CN[C@H](C(=O)N(C)C)C3)[C@H](C)[C@H]12 [MEROPENEM],MIC,Pseudomonas aeruginosa [1],0.5 µg/mL
same,MIC,Pseudomonas aeruginosa [2],2 µg/mL
same,MIC,Pseudomonas aeruginosa [3],2 µg/mL
same,MIC,Pseudomonas aeruginosa [4],4 µg/mL
same,MIC,Pseudomonas aeruginosa [5],4 µg/mL
same,MIC,Pseudomonas aeruginosa [6],8 µg/mL
same,MIC,Pseudomonas aeruginosa [7],2 µg/mL
same,MIC,Pseudomonas aeruginosa [8],0.5 µg/mL
same,MIC,Pseudomonas aeruginosa [9],2 µg/mL
same,MIC,Pseudomonas aeruginosa [10],2 µg/mL
same,MIC,Pseudomonas aeruginosa [11],4 µg/mL
same,Activity,Pseudomonas aeruginosa [12],52%
same,MIC,Pseudomonas aeruginosa [13],1 µg/mL
same,MIC,Pseudomonas aeruginosa [14],8 µg/mL
same,MIC,Pseudomonas aeruginosa [15],1 µg/mL
same,MIC,Pseudomonas aeruginosa [16],8 µg/mL
C[C@@H](O)[C@H]1C(=O)N2C(C(=O)O)=C(SCCNC=N)C[C@H]12 [IMIPENEM ANHYDROUS],MIC,Pseudomonas aeruginosa [1],2 µg/mL
same,MIC,Pseudomonas aeruginosa [2],2 µg/mL
same,MIC,Pseudomonas aeruginosa [3],2 µg/mL
same,MIC,Pseudomonas aeruginosa [4],16 µg/mL
same,MIC,Pseudomonas aeruginosa [5],16 µg/mL
same,MIC,Pseudomonas aeruginosa [6],16 µg/mL
same,MIC,Pseudomonas aeruginosa [7],2 µg/mL
same,MIC,Pseudomonas aeruginosa [8],2 µg/mL
same,MIC,Pseudomonas aeruginosa [9],16 µg/mL
same,MIC,Pseudomonas aeruginosa [10],8 µg/mL
same,MIC,Pseudomonas aeruginosa [11],16 µg/mL
same,Activity,Pseudomonas aeruginosa [12],57%
same,MIC,Pseudomonas aeruginosa [13],1 µg/mL
same,MIC,Pseudomonas aeruginosa [14],16 µg/mL
same,MIC,Pseudomonas aeruginosa [15],16 µg/mL
same,MIC,Pseudomonas aeruginosa [16],16 µg/mL
CC(C)(O/N=C(\C(=O)N[C@@H]1C(=O)N2C(C(=O)[O-])=C(C[n+]3ccccc3)CS[C@H]12)c1csc(N)n1)C(=O)O [CEFTAZIDIME],MIC,Pseudomonas aeruginosa [1],32 µg/mL
same,MIC,Pseudomonas aeruginosa [2],128 µg/mL
same,MIC,Pseudomonas aeruginosa [3],32 µg/mL
same,MIC,Pseudomonas aeruginosa [4],32 µg/mL
same,MIC,Pseudomonas aeruginosa [5],32 µg/mL
same,MIC,Pseudomonas aeruginosa [6],16 µg/mL
same,MIC,Pseudomonas aeruginosa [7],8 µg/mL
same,MIC,Pseudomonas aeruginosa [8],2 µg/mL
same,MIC,Pseudomonas aeruginosa [9],2 µg/mL
same,MIC,Pseudomonas aeruginosa [10],2 µg/mL
same,MIC,Pseudomonas aeruginosa [11],32 µg/mL
same,Activity,Pseudomonas aeruginosa [12],81%
same,MIC,Pseudomonas aeruginosa [13],32 µg/mL
same,MIC,Pseudomonas aeruginosa [14],16 µg/mL
same,MIC,Pseudomonas aeruginosa [15],2 µg/mL
same,MIC,Pseudomonas aeruginosa [16],16 µg/mL
Cn1c(N)c(NC(=O)NCCN)c[n+]1CC1=C(C(=O)O)N2C(=O)[C@@H](NC(=O)/C(=N\OC(C)(C)C(=O)[O-])c3nsc(N)n3)[C@H]2SC1 [CEFTOLOZANE],MIC,Pseudomonas aeruginosa [1],1 µg/mL
same,MIC,Pseudomonas aeruginosa [2],2 µg/mL
same,MIC,Pseudomonas aeruginosa [17],2.53 µg/mL
same,MIC,Pseudomonas aeruginosa [18],1 µg/mL
same,MIC,Pseudomonas aeruginosa [3],1 µg/mL
same,MIC50,Pseudomonas aeruginosa [19],0.5 µg/mL
same,MIC80,Pseudomonas aeruginosa [19],0.53 µg/mL
same,MIC90,Pseudomonas aeruginosa [19],2 µg/mL
same,GM MIC,Pseudomonas aeruginosa [20],1.59 µg/mL
same,MIC50,Pseudomonas aeruginosa [20],1 µg/mL
same,MIC90,Pseudomonas aeruginosa [20],4 µg/mL
same,Ratio,Pseudomonas aeruginosa [21],0.25
same,Ratio,Pseudomonas aeruginosa [22],-0.5
same,GM MIC,Pseudomonas aeruginosa [23],0.86 µg/mL
same,MIC50,Pseudomonas aeruginosa [23],0.5 µg/mL
same,MIC90,Pseudomonas aeruginosa [23],4 µg/mL
same,MIC,Pseudomonas aeruginosa [4],0.5 µg/mL
same,MIC,Pseudomonas aeruginosa [5],0.5 µg/mL
same,GM MIC,Pseudomonas aeruginosa [24],0.94 µg/mL
same,MIC50,Pseudomonas aeruginosa [24],1 µg/mL
same,MIC90,Pseudomonas aeruginosa [24],4 µg/mL
same,MIC,Pseudomonas aeruginosa [6],0.5 µg/mL
same,MIC,Pseudomonas aeruginosa [7],0.5 µg/mL
same,MIC,Pseudomonas aeruginosa [8],0.5 µg/mL
same,MIC,Pseudomonas aeruginosa [9],0.5 µg/mL
same,MIC,Pseudomonas aeruginosa [10],0.5 µg/mL
same,MIC,Pseudomonas aeruginosa [11],0.5 µg/mL
same,MIC,Pseudomonas aeruginosa [25],0.88 µg/mL
same,MIC50,Pseudomonas aeruginosa [25],1 µg/mL
same,MIC90,Pseudomonas aeruginosa [25],4 µg/mL
same,GM MIC,Pseudomonas aeruginosa [26],0.91 µg/mL
same,MIC50,Pseudomonas aeruginosa [26],1 µg/mL
same,MIC90,Pseudomonas aeruginosa [26],4 µg/mL
same,MIC,Pseudomonas aeruginosa [27],1 µg/mL
same,MIC,Pseudomonas aeruginosa [13],1 µg/mL
same,MIC,Pseudomonas aeruginosa [14],0.5 µg/mL
same,MIC,Pseudomonas aeruginosa [15],0.5 µg/mL
same,MIC,Pseudomonas aeruginosa [16],0.5 µg/mL
same,MIC,Pseudomonas aeruginosa [28],1.83 µg/mL
same,MIC,Pseudomonas aeruginosa [29],> 8 µg/mL
same,GM MIC,Pseudomonas aeruginosa [30],0.84 µg/mL
same,MIC50,Pseudomonas aeruginosa [30],0.5 µg/mL
same,MIC90,Pseudomonas aeruginosa [30],4 µg/mL
same,MIC,Pseudomonas aeruginosa [31],0.71 µg/mL
same,MIC50,Pseudomonas aeruginosa [31],1 µg/mL
same,MIC90,Pseudomonas aeruginosa [31],4 µg/mL
